Data reported in ChEMBL document CHEMBL1157912, “Impact of nature and length of linker incorporated in agonists on toll-like receptor 9-mediated immune responses” (J Med Chem, 2010).

Tests used:
[1] = target: T1, Toll-like receptor 9 (Homo sapiens) (UniProt Q9NR96); experiment: Induction of TLR9-mediated immune stimulation in human PBMC assessed as IL12 production at 10 ug/ml after 24 hrs by luminex multiplex assay (RVb = 0.00 ng/ml)
T1 sequence (whole entry): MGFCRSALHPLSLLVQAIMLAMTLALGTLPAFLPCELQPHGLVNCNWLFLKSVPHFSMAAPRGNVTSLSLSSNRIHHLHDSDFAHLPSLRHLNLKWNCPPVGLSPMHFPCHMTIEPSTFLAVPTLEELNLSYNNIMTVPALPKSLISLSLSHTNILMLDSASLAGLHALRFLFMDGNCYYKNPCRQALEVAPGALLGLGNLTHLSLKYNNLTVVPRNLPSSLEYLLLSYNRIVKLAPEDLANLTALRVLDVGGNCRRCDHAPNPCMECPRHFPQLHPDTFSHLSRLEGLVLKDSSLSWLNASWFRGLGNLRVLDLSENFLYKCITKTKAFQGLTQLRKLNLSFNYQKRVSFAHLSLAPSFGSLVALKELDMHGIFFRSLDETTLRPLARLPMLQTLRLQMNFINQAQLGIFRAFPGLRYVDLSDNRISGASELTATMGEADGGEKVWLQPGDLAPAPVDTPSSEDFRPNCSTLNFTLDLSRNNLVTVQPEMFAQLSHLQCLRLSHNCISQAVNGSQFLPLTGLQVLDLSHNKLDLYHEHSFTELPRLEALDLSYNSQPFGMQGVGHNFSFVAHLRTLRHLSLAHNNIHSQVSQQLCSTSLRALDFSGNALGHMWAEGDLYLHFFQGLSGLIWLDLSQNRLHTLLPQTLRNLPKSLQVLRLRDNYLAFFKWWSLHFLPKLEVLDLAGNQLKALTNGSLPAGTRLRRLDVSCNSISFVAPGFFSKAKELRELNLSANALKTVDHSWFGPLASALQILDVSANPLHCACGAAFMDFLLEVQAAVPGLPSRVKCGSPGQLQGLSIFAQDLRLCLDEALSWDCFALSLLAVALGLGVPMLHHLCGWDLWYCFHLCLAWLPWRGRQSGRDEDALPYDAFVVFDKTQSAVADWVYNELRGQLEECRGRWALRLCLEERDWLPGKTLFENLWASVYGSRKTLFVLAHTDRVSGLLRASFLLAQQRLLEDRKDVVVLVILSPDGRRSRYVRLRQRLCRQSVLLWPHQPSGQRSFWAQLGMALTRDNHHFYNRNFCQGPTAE

[2] = target: T1, Toll-like receptor 9 (Homo sapiens); experiment: Induction of TLR9-mediated immune stimulation in human PBMC assessed as MIP1alpha production at 10 ug/ml after 24 hrs by luminex multiplex assay (RVb = 0.01 ng/ml)
[3] = target: T1, Toll-like receptor 9 (Homo sapiens); experiment: Induction of TLR9-mediated immune stimulation in human PBMC assessed as IP10 production at 2 ug/ml after 24 hrs by luminex multiplex assay (RVb = 0.00 ng/ml)
[4] = target: T1, Toll-like receptor 9 (Homo sapiens); experiment: Induction of TLR9-mediated immune stimulation in human PBMC assessed as IL1Ralpha production at 10 ug/ml after 24 hrs by luminex multiplex assay (RVb = 0.12 +/- 0.03 ng/ml)
[5] = target: T1, Toll-like receptor 9 (Homo sapiens); experiment: Induction of TLR9-mediated immune stimulation in human PBMC assessed as IL2R production at 10 ug/ml after 24 hrs by luminex multiplex assay (RVb = 0.02 +/- 0.01 ng/ml)
[6] = target: T1, Toll-like receptor 9 (Homo sapiens); experiment: Induction of TLR9-mediated immune stimulation in human PBMC assessed as IL6 production at 10 ug/ml after 24 hrs by luminex multiplex assay (RVb = 0.01 ng/ml)
[7] = target: T1, Toll-like receptor 9 (Homo sapiens); experiment: Induction of TLR9-mediated immune stimulation in human PBMC assessed as IL6 production at 2 ug/ml after 24 hrs by luminex multiplex assay (RVb = 0.01 ng/ml)
[8] = target: T1, Toll-like receptor 9 (Homo sapiens); experiment: Induction of TLR9-mediated immune stimulation in human PBMC assessed as IP10 production at 10 ug/ml after 24 hrs by luminex multiplex assay (RVb = 0.00 ng/ml)
[9] = target: T1, Toll-like receptor 9 (Homo sapiens); experiment: Induction of TLR9-mediated immune stimulation in human PBMC assessed as MCP1 production at 10 ug/ml after 24 hrs by luminex multiplex assay (RVb = 0.08 +/- 0.02 ng/ml)
[10] = target: T1, Toll-like receptor 9 (Homo sapiens); experiment: Induction of TLR9-mediated immune stimulation in human PBMC assessed as RANTES production at 2 ug/ml after 24 hrs by luminex multiplex assay (RVb = 0.05 +/- 0.04 ng/ml)
[11] = target: T1, Toll-like receptor 9 (Homo sapiens); experiment: Induction of TLR9-mediated immune stimulation in human PBMC assessed as MCP1 production at 2 ug/ml after 24 hrs by luminex multiplex assay (RVb = 0.08 +/- 0.02 ng/ml)
[12] = target: T1, Toll-like receptor 9 (Homo sapiens); experiment: Induction of TLR9-mediated human B cell proliferation assessed as [3H]thymidine uptake after 56 hrs by scintillation counting
Method in brief: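 B cells were purified from human PBMCs (healthy volunteers), about 1 × 10⁵ cells, and stimulated with various agonist concentrations for 56 h. Cells were then pulsed with 0.75 μCi [³H]-thymidine and harvested 16 h later. Incorporation was counted by scintillation and reported as cpm.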

Cc1cn([C@H]2C[C@H](OCC(O)COP(=O)(S)O[C@H]3C[C@H](n4cc(C)c(=O)[nH]c4=O)O[C@@H]3COP(=O)(S)O[C@H]3[C@@H](O)[C@H](n4ccc(N)nc4=O)O[C@@H]3COP(=O)(S)O[C@H]3C[C@H](n4cc(C)c(=O)[nH]c4=O)O[C@@H]3COP(=O)(S)O[C@H]3C[C@H](n4cc(C)c(=O)[nH]c4=O)O[C@@H]3COP(=O)(S)O[C@H]3C[C@H](n4ccc5c(=O)[nH]c(N)nc54)O[C@@H]3COP(=O)(S)O[C@H]3[C@@H](O)[C@H](n4ccc(N)nc4=O)O[C@@H]3COP(=O)(S)O[C@H]3C[C@H](n4cc(C)c(=O)[nH]c4=O)O[C@@H]3COP(=O)(S)O[C@H]3[C@@H](O)[C@H](n4cnc5c(=O)[nH]c(N)nc54)O[C@@H]3COP(=O)(S)O[C@H]3C[C@H](n4cc(C)c(=O)[nH]c4=O)O[C@@H]3COP(=O)(S)O[C@H]3[C@@H](O)[C@H](n4ccc(N)nc4=O)O[C@@H]3COP(=O)(S)O[C@H]3C[C@H](n4cc(C)c(=O)[nH]c4=O)O[C@@H]3CO)[C@@H](COP(=O)(S)O[C@H]3[C@@H](O)[C@H](n4ccc(N)nc4=O)O[C@@H]3COP(=O)(S)O[C@H]3C[C@H](n4cc(C)c(=O)[nH]c4=O)O[C@@H]3COP(=O)(S)O[C@H]3C[C@H](n4cc(C)c(=O)[nH]c4=O)O[C@@H]3COP(=O)(S)O[C@H]3C[C@H](n4ccc5c(=O)[nH]c(N)nc54)O[C@@H]3COP(=O)(S)O[C@H]3[C@@H](O)[C@H](n4ccc(N)nc4=O)O[C@@H]3COP(=O)(S)O[C@H]3C[C@H](n4cc(C)c(=O)[nH]c4=O)O[C@@H]3COP(=O)(S)O[C@H]3[C@@H](O)[C@H](n4cnc5c(=O)[nH]c(N)nc54)O[C@@H]3COP(=O)(S)O[C@H]3C[C@H](n4cc(C)c(=O)[nH]c4=O)O[C@@H]3COP(=O)(S)O[C@H]3[C@@H](O)[C@H](n4ccc(N)nc4=O)O[C@@H]3COP(=O)(S)O[C@H]3C[C@H](n4cc(C)c(=O)[nH]c4=O)O[C@@H]3CO)O2)c(=O)[nH]c1=O (some centres undefined)
Activity [1]: 0.17 ng/mL
Activity [2]: 0.37 ng/mL
Activity [3]: 0.03 ng/mL
Activity [4]: 81.7 ng/mL
Activity [5]: 0.19 ng/mL
Activity [6]: 0.5 ng/mL
Activity [7]: 0.36 ng/mL
Activity [8]: 0.01 ng/mL
Activity [9]: 1.88 ng/mL
Activity [10]: 0.29 ng/mL
Activity [11]: 0.46 ng/mL
Activity [12]: Dose-dependent effect

Cc1cn([C@H]2C[C@H](O[C@@H]3C[C@@H](O)C[C@@H](OP(=O)(S)O[C@H]4C[C@H](n5cc(C)c(=O)[nH]c5=O)O[C@@H]4COP(=O)(S)O[C@H]4[C@@H](O)[C@H](n5ccc(N)nc5=O)O[C@@H]4COP(=O)(S)O[C@H]4C[C@H](n5cc(C)c(=O)[nH]c5=O)O[C@@H]4COP(=O)(S)O[C@H]4C[C@H](n5cc(C)c(=O)[nH]c5=O)O[C@@H]4COP(=O)(S)O[C@H]4C[C@H](n5ccc6c(=O)[nH]c(N)nc65)O[C@@H]4COP(=O)(S)O[C@H]4[C@@H](O)[C@H](n5ccc(N)nc5=O)O[C@@H]4COP(=O)(S)O[C@H]4C[C@H](n5cc(C)c(=O)[nH]c5=O)O[C@@H]4COP(=O)(S)O[C@H]4[C@@H](O)[C@H](n5cnc6c(=O)[nH]c(N)nc65)O[C@@H]4COP(=O)(S)O[C@H]4C[C@H](n5cc(C)c(=O)[nH]c5=O)O[C@@H]4COP(=O)(S)O[C@H]4[C@@H](O)[C@H](n5ccc(N)nc5=O)O[C@@H]4COP(=O)(S)O[C@H]4C[C@H](n5cc(C)c(=O)[nH]c5=O)O[C@@H]4CO)C3)[C@@H](COP(=O)(S)O[C@H]3[C@@H](O)[C@H](n4ccc(N)nc4=O)O[C@@H]3COP(=O)(S)O[C@H]3C[C@H](n4cc(C)c(=O)[nH]c4=O)O[C@@H]3COP(=O)(S)O[C@H]3C[C@H](n4cc(C)c(=O)[nH]c4=O)O[C@@H]3COP(=O)(S)O[C@H]3C[C@H](n4ccc5c(=O)[nH]c(N)nc54)O[C@@H]3COP(=O)(S)O[C@H]3[C@@H](O)[C@H](n4ccc(N)nc4=O)O[C@@H]3COP(=O)(S)O[C@H]3C[C@H](n4cc(C)c(=O)[nH]c4=O)O[C@@H]3COP(=O)(S)O[C@H]3[C@@H](O)[C@H](n4cnc5c(=O)[nH]c(N)nc54)O[C@@H]3COP(=O)(S)O[C@H]3C[C@H](n4cc(C)c(=O)[nH]c4=O)O[C@@H]3COP(=O)(S)O[C@H]3[C@@H](O)[C@H](n4ccc(N)nc4=O)O[C@@H]3COP(=O)(S)O[C@H]3C[C@H](n4cc(C)c(=O)[nH]c4=O)O[C@@H]3CO)O2)c(=O)[nH]c1=O (some centres undefined)
Activity [1]: 0.21 ng/mL
Activity [2]: 0.76 ng/mL
Activity [3]: 0.01 ng/mL
Activity [4]: 109 ng/mL
Activity [5]: 0.29 ng/mL
Activity [6]: 0.89 ng/mL
Activity [7]: 0.3 ng/mL
Activity [8]: 0.03 ng/mL
Activity [9]: 9.5 ng/mL
Activity [10]: 0.5 ng/mL
Activity [11]: 0.25 ng/mL
Activity [12]: Dose-dependent effect
